In brackets after ≈: the same amount, converted by molar mass.
Tests used:
Staphylococcus aureus [1] = experiment: Synergistic antibacterial activity against multidrug-resistant Staphylococcus aureus isolate 2895 in presence of meropenem by broth microdilution assay; format: functional
Summary of the method: (§1)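 CLSI broth microdilution on clinical MRSA isolates. MICs were measured for the β-lactam alone, the test agent alone and the two combined. Compounds were dissolved in DMSO, and growth inhibition was scored by eye. FIC index is the sum, over both agents, of MIC in combination divided by MIC alone. An FIC index ≤0.5 was taken as synergy.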

Staphylococcus aureus [2] = experiment: Synergistic antibacterial activity against multidrug-resistant Staphylococcus aureus isolate 231 in presence of meropenem by broth microdilution assay; format: functional
Summary of the method: (§2)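 Clinical MRSA isolate panel; compound and β-lactam tested alone and in combination by CLSI broth microdilution, compounds dissolved in DMSO, growth inhibition scored by eye, run in duplicate. FIC index = FIC(compound) + FIC(drug), each the MIC in combination divided by the MIC alone; an index ≤ 0.5 was called synergy.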

Staphylococcus aureus [3] = experiment: Synergistic antibacterial activity against multidrug-resistant Staphylococcus aureus isolate 254 in presence of meropenem by broth microdilution assay; format: functional; summary of the method: as §1
Staphylococcus aureus [4] = experiment: Synergistic antibacterial activity against multidrug-resistant Staphylococcus aureus isolate 2895 in presence of cloxacillin by broth microdilution assay; format: functional; summary of the method: as §1
Staphylococcus aureus [5] = experiment: Synergistic antibacterial activity against multidrug-resistant Staphylococcus aureus isolate 85 assessed as fractional Inhibitory concentration index in presence of meropenem by broth microdilution assay; format: functional
Staphylococcus aureus [6] = experiment: Synergistic antibacterial activity against multidrug-resistant Staphylococcus aureus isolate 1402 in presence of amoxicillin by broth microdilution assay; format: functional; summary of the method: as §2
Staphylococcus aureus [7] = experiment: Synergistic antibacterial activity against multidrug-resistant Staphylococcus aureus isolate 2919 in presence of cefuroxime by broth microdilution assay; format: functional; summary of the method: as §1
Staphylococcus aureus [8] = experiment: Synergistic antibacterial activity against multidrug-resistant Staphylococcus aureus isolate 3332 in presence of meropenem by broth microdilution assay; format: functional; summary of the method: as §1
Staphylococcus aureus [9] = experiment: Synergistic antibacterial activity against multidrug-resistant Staphylococcus aureus isolate 2728 assessed as fractional Inhibitory concentration index in presence of amoxicillin by broth microdilution assay; format: functional
Staphylococcus aureus [10] = experiment: Synergistic antibacterial activity against multidrug-resistant Staphylococcus aureus isolate 2224 in presence of cloxacillin by broth microdilution assay; format: functional; summary of the method: as §2
Staphylococcus aureus [11] = experiment: Synergistic antibacterial activity against multidrug-resistant Staphylococcus aureus isolate 3267 assessed as fractional Inhibitory concentration index in presence of cefuroxime by broth microdilution assay; format: functional
Staphylococcus aureus [12] = experiment: Antibacterial activity against Staphylococcus aureus ATCC 29213 by broth microdilution assay; format: functional
Summary of the method: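 Broth microdilution per CLSI guidelines; compounds dissolved in DMSO; single agents tested; growth inhibition read by eye; run in duplicate (table footnote states at least triplicates).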

Staphylococcus aureus [13] = experiment: Synergistic antibacterial activity against multidrug-resistant Staphylococcus aureus isolate 3589 in presence of meropenem by broth microdilution assay; format: functional
Staphylococcus aureus [14] = experiment: Synergistic antibacterial activity against multidrug-resistant Staphylococcus aureus isolate 2728 in presence of cefuroxime by broth microdilution assay; format: functional; summary of the method: as §1
Staphylococcus aureus [15] = experiment: Synergistic antibacterial activity against multidrug-resistant Staphylococcus aureus isolate 85 in presence of amoxicillin by broth microdilution assay; format: functional
Staphylococcus aureus [16] = experiment: Synergistic antibacterial activity against multidrug-resistant Staphylococcus aureus isolate 774 assessed as fractional Inhibitory concentration index in presence of meropenem by broth microdilution assay; format: functional
Staphylococcus aureus [17] = experiment: Synergistic antibacterial activity against multidrug-resistant Staphylococcus aureus isolate 1136 in presence of methicillin by broth microdilution assay; format: functional; summary of the method: as §2
Staphylococcus aureus [18] = experiment: Synergistic antibacterial activity against multidrug-resistant Staphylococcus aureus isolate 3589 in presence of cefuroxime by broth microdilution assay; format: functional
Staphylococcus aureus [19] = experiment: Synergistic antibacterial activity against multidrug-resistant Staphylococcus aureus isolate 256 in presence of cloxacillin by broth microdilution assay; format: functional; summary of the method: as §1
Staphylococcus aureus [20] = experiment: Synergistic antibacterial activity against multidrug-resistant Staphylococcus aureus isolate 231 in presence of cloxacillin by broth microdilution assay; format: functional; summary of the method: as §2
Staphylococcus aureus [21] = experiment: Antibacterial activity against multidrug-resistant Staphylococcus aureus isolate 3267 by broth microdilution assay; format: functional
Summary of the method: (§3)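 Broth microdilution MIC per CLSI guidelines against clinical MRSA isolates, for β-lactams and test compound alone and in combination. Compounds were dissolved in DMSO. Growth was read by eye, in duplicate. FIC index = FIC(compound) + FIC(drug); synergy defined as FIC index ≤0.5.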

Staphylococcus aureus [22] = experiment: Synergistic antibacterial activity against multidrug-resistant Staphylococcus aureus isolate 2895 in presence of methicillin by broth microdilution assay; format: functional; summary of the method: as §1
Staphylococcus aureus [23] = experiment: Synergistic antibacterial activity against multidrug-resistant Staphylococcus aureus isolate 1449 assessed as fractional Inhibitory concentration index in presence of cefuroxime by broth microdilution assay; format: functional
Summary of the method: (§4)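 CLSI broth microdilution run on clinical MRSA isolates with each β-lactam alone, the test agent alone, and the two combined; agents dissolved in DMSO. Growth inhibition was read by eye. FIC index = FIC(compound) + FIC(β-lactam), where each FIC is the MIC in combination divided by the MIC alone. An index ≤0.5 was taken as synergy.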

Staphylococcus aureus [24] = experiment: Synergistic antibacterial activity against multidrug-resistant Staphylococcus aureus isolate 757 assessed as fractional Inhibitory concentration index in presence of meropenem by broth microdilution assay; format: functional
Staphylococcus aureus [25] = experiment: Synergistic antibacterial activity against multidrug-resistant Staphylococcus aureus isolate 3580 in presence of meropenem by broth microdilution assay; format: functional
Staphylococcus aureus [26] = experiment: Synergistic antibacterial activity against multidrug-resistant Staphylococcus aureus isolate 2728 in presence of cloxacillin by broth microdilution assay; format: functional; summary of the method: as §1
Staphylococcus aureus [27] = experiment: Synergistic antibacterial activity against multidrug-resistant Staphylococcus aureus isolate 2516 in presence of cefuroxime by broth microdilution assay; format: functional; summary of the method: as §1
[28] = AUC (0 to infinity) in Sprague-Dawley rat at 1 mg/kg, iv by UPLC-MS/MS analysis; format: ADME, organism-based; design: dose 1 mg/kg, time infinity, route intravenous; conditions: in vivo
Staphylococcus aureus [29] = experiment: Antibacterial activity against multidrug-resistant Staphylococcus aureus isolate 774 by broth microdilution assay; format: functional; summary of the method: as §3
Staphylococcus aureus [30] = experiment: Synergistic antibacterial activity against multidrug-resistant Staphylococcus aureus isolate 2919 assessed as fractional Inhibitory concentration index in presence of meropenem by broth microdilution assay; format: functional
Staphylococcus aureus [31] = experiment: Synergistic antibacterial activity against multidrug-resistant Staphylococcus aureus isolate 757 in presence of cefuroxime by broth microdilution assay; format: functional
Staphylococcus aureus [32] = experiment: Synergistic antibacterial activity against multidrug-resistant Staphylococcus aureus isolate 2919 in presence of methicillin by broth microdilution assay; format: functional; summary of the method: as §1
Staphylococcus aureus [33] = experiment: Synergistic antibacterial activity against multidrug-resistant Staphylococcus aureus isolate 358 in presence of methicillin by broth microdilution assay; format: functional
Staphylococcus aureus [34] = experiment: Synergistic antibacterial activity against multidrug-resistant Staphylococcus aureus isolate 200 assessed as fractional Inhibitory concentration index in presence of methicillin by broth microdilution assay; format: functional
Staphylococcus aureus [35] = experiment: Synergistic antibacterial activity against multidrug-resistant Staphylococcus aureus isolate 2973 in presence of methicillin by broth microdilution assay; format: functional; summary of the method: as §1
Staphylococcus aureus [36] = experiment: Synergistic antibacterial activity against multidrug-resistant Staphylococcus aureus isolate 2901 in presence of cloxacillin by broth microdilution assay; format: functional; summary of the method: as §1
Staphylococcus aureus [37] = experiment: Synergistic antibacterial activity against multidrug-resistant Staphylococcus aureus isolate 3589 assessed as fractional Inhibitory concentration index in presence of methicillin by broth microdilution assay; format: functional
Staphylococcus aureus [38] = experiment: Synergistic antibacterial activity against multidrug-resistant Staphylococcus aureus isolate 358 in presence of meropenem by broth microdilution assay; format: functional
Staphylococcus aureus [39] = experiment: Synergistic antibacterial activity against multidrug-resistant Staphylococcus aureus isolate 1749 assessed as fractional Inhibitory concentration index in presence of cloxacillin by broth microdilution assay; format: functional; summary of the method: as §4

## CCCCCCCCCNc1ccc(F)c(C(N)=O)c1F
Staphylococcus aureus [1]
  MIC: 2 µg/mL
Staphylococcus aureus [2]
  MIC: 4 µg/mL
Staphylococcus aureus [3]
  MIC: 8 µg/mL
Staphylococcus aureus [4]
  MIC: 2 µg/mL
Staphylococcus aureus [5]
  fractional inhibitory concentration index (FICI): 4
Staphylococcus aureus [6]
  MIC: 4 µg/mL
Staphylococcus aureus [7]
  MIC: 2 µg/mL
Staphylococcus aureus [8]
  MIC: 4 µg/mL
Staphylococcus aureus [9]
  fractional inhibitory concentration index (FICI): 0.1
Staphylococcus aureus [10]
  MIC: 2 µg/mL
Staphylococcus aureus [11]
  fractional inhibitory concentration index (FICI): 0
Staphylococcus aureus [12]
  MIC: 3.1 µM (≈ 0.925 µg/mL)
Staphylococcus aureus [13]
  MIC: 4 µg/mL
Staphylococcus aureus [14]
  MIC: 2 µg/mL
Staphylococcus aureus [15]
  MIC: 8 µg/mL
Staphylococcus aureus [16]
  fractional inhibitory concentration index (FICI): 0.1
Staphylococcus aureus [17]
  MIC: 4 µg/mL
Staphylococcus aureus [18]
  MIC: 2 µg/mL
Staphylococcus aureus [19]
  MIC: 1 µg/mL
Staphylococcus aureus [20]
  MIC: 2 µg/mL
Staphylococcus aureus [21]
  MIC: 1020 µg/mL (≈ 3430 µM)
Staphylococcus aureus [22]
  MIC: 4 µg/mL
Staphylococcus aureus [23]
  fractional inhibitory concentration index (FICI): 1.5
Staphylococcus aureus [24]
  fractional inhibitory concentration index (FICI): 4.1
Staphylococcus aureus [25]
  MIC: 8 µg/mL
Staphylococcus aureus [26]
  MIC: 1 µg/mL
Staphylococcus aureus [27]
  MIC: 2 µg/mL
[28]
  AUC(0-inf): 1600 ng·h/mL
Staphylococcus aureus [29]
  MIC: 512 µg/mL (≈ 1720 µM)
Staphylococcus aureus [30]
  fractional inhibitory concentration index (FICI): 4.3
Staphylococcus aureus [31]
  MIC: 2 µg/mL
Staphylococcus aureus [32]
  MIC: 4 µg/mL
Staphylococcus aureus [33]
  MIC: 2 µg/mL
Staphylococcus aureus [34]
  fractional inhibitory concentration index (FICI): 0.3
Staphylococcus aureus [35]
  MIC: 4 µg/mL
Staphylococcus aureus [36]
  MIC: 0.5 µg/mL
Staphylococcus aureus [37]
  fractional inhibitory concentration index (FICI): 0.5
Staphylococcus aureus [38]
  MIC: 16 µg/mL
Staphylococcus aureus [39]
  fractional inhibitory concentration index (FICI): 1.3

Reference: ChEMBL document CHEMBL4330069, “Boosting the efficacy of anti-MRSA β-lactam antibiotics via an easily accessible, non-cytotoxic and orally bioavailable FtsZ inhibitor” (Eur J Med Chem, 2019)
